Test results from ChEMBL document CHEMBL1759935, “Pharmacokinetic optimisation of novel indole-2-carboxamide cannabinoid CB1 antagonists” (Bioorg Med Chem Lett, 2011).
pIC50, pKi: −log10 of the molar value.

Legend:
[1] = Intrinsic clearance in human liver microsomes in presence of NADPH; type: ADME, Microsome
Outline: (§1)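 Pooled human microsomes (gut or liver) at 0.5 mg protein/mL with 1 mM NADPH, pH 7.4 (P450 pathway). Compound loss followed by LC–MS/MS in duplicate time-course incubations; intrinsic clearance given per mg protein.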

[2] = Intrinsic clearance in human liver microsomes in presence of UGT; type: ADME, Microsome
Outline: (§2)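 UGT pathway: human gut or liver microsomes at 0.5 mg protein/mL with 2 mM UDPGA, alamethicin and 1 mM MgCl2, pH 7.1. Compound depletion measured by LC–MS/MS in duplicate time-course incubations; intrinsic clearance expressed per mg protein.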

[3] = molecular target: T1, Cannabinoid receptor 1 (Homo sapiens, UniProt P21554); assay: Antagonist activity against human CB1 receptor; type: functional
T1 sequence (P21554 whole entry): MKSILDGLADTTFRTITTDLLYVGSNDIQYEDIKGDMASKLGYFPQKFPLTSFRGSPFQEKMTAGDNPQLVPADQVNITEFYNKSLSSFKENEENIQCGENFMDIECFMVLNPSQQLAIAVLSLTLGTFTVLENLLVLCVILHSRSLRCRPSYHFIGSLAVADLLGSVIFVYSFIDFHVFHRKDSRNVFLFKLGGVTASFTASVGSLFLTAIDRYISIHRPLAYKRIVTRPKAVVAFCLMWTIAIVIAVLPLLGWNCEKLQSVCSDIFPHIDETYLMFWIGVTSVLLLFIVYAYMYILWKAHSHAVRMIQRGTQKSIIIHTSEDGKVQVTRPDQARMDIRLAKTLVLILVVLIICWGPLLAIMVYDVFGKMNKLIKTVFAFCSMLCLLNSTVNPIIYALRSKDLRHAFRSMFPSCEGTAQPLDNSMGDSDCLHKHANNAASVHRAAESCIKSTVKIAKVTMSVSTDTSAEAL

[4] = Intrinsic clearance in human gut microsomes in presence of UGT; type: ADME, Microsome; outline: as §2
[5] = Intrinsic clearance in human gut microsomes in presence of NADPH; type: ADME, Microsome; outline: as §1
[6] = molecular target: T1, Cannabinoid receptor 1; assay: biochemical; type: cell-based, CHO
[7] = system: Mus musculus; assay: Inhibition of WIN55212-2-induced hypothermia in po dosed mouse assessed as change in rectal temperature administered 15 mins before WIN55212-2 challenge measured after 75 mins; type: functional; settings: read-out: ID50 (the source's name)
Outline: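 Antagonist or vehicle (5% mulgofen in saline, 10 mL/kg) given orally 75 min before rectal temperature reading. WIN 55,212-2 mesylate (10 mL/kg) given sc 60 min before the reading, at its time of maximal hypothermia. Metal probe with vaseline inserted about 1.5 cm; highest temperature stable for 10 s recorded. ID50 reported with confidence interval.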

[8] = Intrinsic clearance in dog liver microsomes in presence of NADPH; type: ADME, Canis lupus familiaris, Microsome
Outline: (§3)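 P450 pathway: compound depletion in duplicate time-course incubations of microsomes at 0.5 mg protein/mL with 1 mM NADPH, pH 7.4. Liver microsomes prepared in-house; small intestinal microsomes purchased. Loss measured by LC–MS/MS; CL_int expressed per mg microsomal protein.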

[9] = Intrinsic clearance in rat gut microsomes in presence of UGT; type: ADME, Microsome
Outline: (§4)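 UGT pathway: compound loss in duplicate time-course incubations of liver (prepared in-house) or small intestinal microsomes at 0.5 mg protein/mL, with 2 mM UDPGA, alamethicin and 1 mM MgCl₂ at pH 7.1. Detection by LC–MS/MS; CL_int expressed per mg microsomal protein.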

[10] = species: Rattus norvegicus; assay: Clearance in rat; type: ADME, organism-based; settings: in vivo
[11] = Intrinsic clearance in mouse gut microsomes in presence of NADPH; type: ADME, Microsome; outline: as §3
[12] = Intrinsic clearance in rat liver microsomes in presence of NADPH; type: ADME, Microsome; outline: as §3
[13] = Intrinsic clearance in dog gut microsomes in presence of NADPH; type: ADME, Canis lupus familiaris, Microsome; outline: as §3
[14] = Bioavailability in dog; type: ADME, organism-based, Canis lupus familiaris; settings: in vivo
[15] = Intrinsic clearance in mouse liver microsomes in presence of UGT; type: ADME, Microsome; outline: as §4
[16] = Intrinsic clearance in mouse liver microsomes in presence of NADPH; type: ADME, Microsome; outline: as §3
[17] = species: Canis familiaris; assay: Clearance in dog; type: ADME, organism-based, Canis lupus familiaris; settings: in vivo
[18] = Intrinsic clearance in rat gut microsomes in presence of NADPH; type: ADME, Microsome; outline: as §3
[19] = Intrinsic clearance in dog liver microsomes in presence of UGT; type: ADME, Canis lupus familiaris, Microsome; outline: as §4
[20] = species: Mus musculus; assay: Clearance in mouse; type: ADME, organism-based; settings: in vivo
[21] = Bioavailability in rat; type: ADME, organism-based; settings: in vivo
[22] = Intrinsic clearance in dog gut microsomes in presence of UGT; type: ADME, Canis lupus familiaris, Microsome; outline: as §4
[23] = Intrinsic clearance in mouse gut microsomes in presence of UGT; type: ADME, Microsome; outline: as §4
[24] = Bioavailability in mouse; type: ADME, organism-based; settings: in vivo
[25] = Intrinsic clearance in rat liver microsomes in presence of UGT; type: ADME, Microsome; outline: as §4
[26] = molecular target: Cannabinoid receptor 2 (Homo sapiens, UniProt P34972); assay: Displacement of [3H]CP55940 from human recombinant CB2 receptor expressed in Sf9 cells
Chain of Cannabinoid receptor 2 (P34972 whole entry): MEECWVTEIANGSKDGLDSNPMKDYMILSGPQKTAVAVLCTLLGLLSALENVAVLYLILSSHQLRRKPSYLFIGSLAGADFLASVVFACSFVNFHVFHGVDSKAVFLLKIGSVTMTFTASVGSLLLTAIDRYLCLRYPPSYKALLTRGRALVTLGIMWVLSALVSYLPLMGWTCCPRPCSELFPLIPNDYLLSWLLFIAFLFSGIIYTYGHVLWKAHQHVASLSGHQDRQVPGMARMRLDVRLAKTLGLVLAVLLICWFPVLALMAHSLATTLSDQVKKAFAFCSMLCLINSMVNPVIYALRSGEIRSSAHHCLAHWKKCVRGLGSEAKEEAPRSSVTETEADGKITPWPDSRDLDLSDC
Outline: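 Competition binding against [3H]CP55,940 on membranes from Sf9 cells expressing recombinant human CB2 receptor; run at least in duplicate.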

Structure (SMILES) | microsomal CLint [1] | microsomal CLint [2] | pIC50 [3] | microsomal CLint [4] | microsomal CLint [5] | ED50 [7] | other results
COc1ccc(C(C)(C)C)cc1Cn1c(C(=O)NCC2(CO)CC2)cc2cc(C#N)ccc21 | 188 µL/min/mg | < 6 µL/min/mg | 8.83 | 26 µL/min/mg | < 6 µL/min/mg | – | –
COc1ccc(Cl)cc1Cn1c(C(=O)NCC2(CO)CCC2)cc2cc(C#N)ccc21 | 196 µL/min/mg | 34 µL/min/mg | 8.59 | 179 µL/min/mg | < 6 µL/min/mg | – | –
Cc1ccc(F)cc1Cn1c(C(=O)NCC2(CO)CCC2)cc2cc(C#N)ccc21 | 190 µL/min/mg | 49 µL/min/mg | 8.31 | 175 µL/min/mg | < 6 µL/min/mg | – | –
COc1ccc(OC(F)(F)F)cc1Cn1c(C(=O)NCC(C)(C)O)cc2cc(C#N)ccc21 | < 6 µL/min/mg | < 6 µL/min/mg | 7.65 | 8 µL/min/mg | < 6 µL/min/mg | > 10 µmol/kg | pKi [6]: 8.26
COc1ccc(C(F)(F)F)cc1Cn1c(C(=O)NCC(C)(C)O)cc2cc(C#N)ccc21 | 7 µL/min/mg | < 6 µL/min/mg | 7.94 | < 6 µL/min/mg | < 6 µL/min/mg | > 10 µmol/kg | pKi [6]: 8.12
CC(C)(O)CCNC(=O)c1cc2cc(C#N)ccc2n1Cc1cccc(OC(F)(F)F)c1 | 9 µL/min/mg | < 6 µL/min/mg | 7.87 | 9 µL/min/mg | < 6 µL/min/mg | 9.67 µmol/kg | pKi [6]: 8.30
Cc1ccc(C(F)(F)F)cc1Cn1c(C(=O)NCCC(C)(C)O)cc2cc(C#N)ccc21 | 12 µL/min/mg | < 6 µL/min/mg | 8.29 | < 6 µL/min/mg | < 6 µL/min/mg | 1.16 µmol/kg | microsomal CLint [8]: 17 µL/min/mg; pKi [6]: 8.36; microsomal CLint [9]: < 6 µL/min/mg; clearance [10]: 200 mL/min/kg; microsomal CLint [11]: < 6 µL/min/mg; microsomal CLint [12]: > 280 µL/min/mg; microsomal CLint [13]: < 6 µL/min/mg; bioavailability [14]: 42%; microsomal CLint [15]: < 6 µL/min/mg; microsomal CLint [16]: 33 µL/min/mg; clearance [17]: 15 mL/min/kg; microsomal CLint [18]: < 6 µL/min/mg; microsomal CLint [19]: < 6 µL/min/mg; clearance [20]: 10 mL/min/kg; bioavailability [21]: 2%; microsomal CLint [22]: < 6 µL/min/mg; microsomal CLint [23]: < 6 µL/min/mg; bioavailability [24]: 31%; microsomal CLint [25]: > 280 µL/min/mg; pKi [26]: < 5.00
CC(O)CCNC(=O)c1cc2cc(C#N)ccc2n1Cc1cccc(OC(F)(F)F)c1 (configuration not stated) | 113 µL/min/mg | < 6 µL/min/mg | 8.05 | < 6 µL/min/mg | < 6 µL/min/mg | – | –
N#Cc1ccc2c(c1)cc(C(=O)NCCC(O)C(F)(F)F)n2Cc1cccc(OC(F)(F)F)c1 (configuration not stated) | 59 µL/min/mg | 31 µL/min/mg | 8.09 | < 6 µL/min/mg | 26 µL/min/mg | – | –
N#Cc1ccc2c(c1)cc(C(=O)NCCC(O)(C(F)(F)F)C(F)(F)F)n2Cc1cccc(OC(F)(F)F)c1 | 20 µL/min/mg | 24 µL/min/mg | 8.22 | < 6 µL/min/mg | < 6 µL/min/mg | – | –
COc1ccc(C(F)(F)F)cc1Cn1c(C(=O)NCCC2(O)CCC2)cc2cc(C#N)ccc21 | 88 µL/min/mg | < 6 µL/min/mg | 8.83 | < 6 µL/min/mg | < 6 µL/min/mg | – | –
N#Cc1ccc2c(c1)cc(C(=O)NCCC1(O)CCC1)n2Cc1cccc(OC(F)(F)F)c1 | 78 µL/min/mg | < 6 µL/min/mg | 8.58 | < 6 µL/min/mg | < 6 µL/min/mg | – | –
COc1ccc(Br)cc1Cn1c(C(=O)NCCCO)cc2cc(C#N)ccc21 | 41 µL/min/mg | < 6 µL/min/mg | 8.03 | < 6 µL/min/mg | < 6 µL/min/mg | – | –
Cc1c(C(=O)NN2CCCCC2)nn(-c2ccc(Cl)cc2Cl)c1-c1ccc(Cl)cc1 [RIMONABANT] | 69 µL/min/mg | < 6 µL/min/mg | – | < 6 µL/min/mg | < 6 µL/min/mg | 1.29 µmol/kg | –
